Screening results deposited in PubChem BioAssay by The Scripps Research Institute Molecular Screening Center.
OX1R antag-1: human HCRTR1 antagonism. 0.43% of 330,000 active. AID 434989. CHO/OX1R cells, Fluo-8 calcium fluorescence, orexin A. O43613. inhibition, % at 5 µM;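 active means inhibition above its plate's threshold, mean inhibition of all tested compounds on the plate plus 3 SD, cut at about 37% in these data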
Target sequence (O43613 whole entry, looked up): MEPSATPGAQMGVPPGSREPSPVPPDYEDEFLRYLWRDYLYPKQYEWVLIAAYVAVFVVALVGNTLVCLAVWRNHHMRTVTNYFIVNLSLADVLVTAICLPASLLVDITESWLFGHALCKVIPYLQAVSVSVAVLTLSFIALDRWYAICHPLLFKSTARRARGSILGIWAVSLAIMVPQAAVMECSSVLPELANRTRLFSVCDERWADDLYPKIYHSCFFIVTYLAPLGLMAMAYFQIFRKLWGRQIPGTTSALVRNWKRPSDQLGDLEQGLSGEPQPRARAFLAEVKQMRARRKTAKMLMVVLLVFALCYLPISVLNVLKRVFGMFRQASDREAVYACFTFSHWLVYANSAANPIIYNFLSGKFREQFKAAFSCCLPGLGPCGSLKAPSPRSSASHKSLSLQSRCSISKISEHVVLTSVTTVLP
TAAR1 agonist: agonists of human TAAR1; Q96RJ0; 0.99% of 360,000 active; activation, % at 3 µM; AID 624467; CHO RD-HGA16 TAAR1, Fluo-8 calcium fluorescence; vehicle wells 0%, saturating PEA agonist 100%;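 active means activation above the mean activation of all test compounds in the run plus 3 SD, cut at about 38% in these data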
Target sequence (Q96RJ0 whole entry, looked up): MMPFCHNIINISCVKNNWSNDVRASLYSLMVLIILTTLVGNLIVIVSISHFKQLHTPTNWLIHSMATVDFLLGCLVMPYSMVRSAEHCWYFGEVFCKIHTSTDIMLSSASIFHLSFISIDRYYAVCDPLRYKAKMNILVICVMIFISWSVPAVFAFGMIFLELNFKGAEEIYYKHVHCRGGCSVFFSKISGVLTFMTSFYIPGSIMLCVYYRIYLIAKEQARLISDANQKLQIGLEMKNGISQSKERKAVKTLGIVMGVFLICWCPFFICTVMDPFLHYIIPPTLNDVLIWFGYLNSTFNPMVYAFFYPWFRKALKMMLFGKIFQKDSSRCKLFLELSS
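System: CHO RD-HGA16 cells carrying human TAAR1 plus Gα16; Incubation: 17-24 h seeding, 75 min 37 °C dye, 30 min RT; Measured by: Fluo-8 fluorescence, 5 s baseline then 140 s kinetic read; Control set: DMSO and PEA EC100; Replication: single well for each compound.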
GPR7 antag: antagonists of human GPR7 (neuropeptides B/W receptor 1). P48145. GPR7-expressing cells, fluorescence antagonist assay. inhibition, % at 4.4 µM. 1.1% of 290,000 active; in the data active means inhibition above about 16%, passing the limit was not always enough;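 further: cells stimulated with the agonist NPW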
OX1R antag-2: OX1R (human) antagonism; O43613; OX1R-expressing cells, FRET antagonist read-out; inhibition, % at 6.6 µM; 1.8% of 330,000 active; in the data active means inhibition mostly above about 38%, no sharp cut-off; inactive means mostly below about 40%
CHO parental Ca: signal in parental CHO cells, OX1R antagonist counter-screen. parental CHO-K1, ATP-induced calcium, Fluo-8 fluorescence. inhibition, % at 5.6 µM. 0.63% of 330,000 active;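 active means inhibition above that plate's mean sample inhibition plus 3 SD, cut at about 26% in these data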
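Test system: untransfected parental CHO cell line. Compound: one dose, 5.6 µM nominal. Detection: intracellular calcium via Fluo-8 no-wash fluorescent dye. Measure: % inhibition. Benchmarks: ATP-challenged DMSO wells low, unchallenged DMSO wells high.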
TAAR1 antagonist: antagonists of human TAAR1 | Q96RJ0 | CHO RD-HGA16 TAAR1, Fluo-8 calcium fluorescence, antagonist | inhibition, % at 3 µM | 1.5% of 360,000 active | AID 624466;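 active means inhibition above a per-plate cutoff, the mean inhibition of test compounds on that plate plus 3 SD, cut at about 49% in these data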
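Test system – hTAAR1-expressing CHO RD-HGA16 cells, Gα16-coupled · Reagent – β-PEA at EC80 concentration, post-compound challenge · Compound dosing – 3 µM, single point · Timing – 140 s kinetic read after compound, 140 s after agonist · Detection – Fluo-8 intracellular calcium dye fluorescence, real-time kinetic reads · Control set – DMSO and EC80 PEA controls · Repeats – n of 1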
Of the large screens only hits and unclear results are named; the others gave an inactive call. Shown are actives, neighbours in structure and some others; about 4.5% of the full set was active somewhere.

O=C1C(Cl)=C(N2CCN(c3ccccc3[N+](=O)[O-])CC2)C(=O)c2ccccc21	OX1R antag-2 55
CC(OC(=O)c1ccccc1Br)C(=O)Nc1nc(-c2cccc([N+](=O)[O-])c2)cs1 (centres undefined)	none
CC(C)CN(C(=O)CCCOc1ccc(Cl)cc1Cl)c1c(N)n(Cc2ccccc2)c(=O)[nH]c1=O	OX1R antag-2 39 (no result: GPR7 antag)
O=C(NC(Nc1nc2ccc([N+](=O)[O-])cc2s1)(C(F)(F)F)C(F)(F)F)c1cccnc1	OX1R antag-2 59.0
COC(=O)[C@]12CCCCC=C1N(CCc1ccc(OC)c(OC)c1)C(=O)[C@H](CC(=O)N1CCC(c3ccccc3)CC1)C2	TAAR1 antagonist 67 (no result: OX1R antag-1, GPR7 antag, OX1R antag-2, CHO parental Ca)
CCOc1ccc(N2C(=O)c3ccc(C(=O)OCC(=O)N(CC)C4CCS(=O)(=O)C4)cc3C2=O)cc1 (centres undefined)	none
O=C(COc1ccccc1-c1ccccc1)Nc1ccc(S(=O)(=O)NCc2ccco2)cc1	OX1R antag-2 47, TAAR1 antagonist 61
O=C1NC(=O)/C(=C/c2cccc3ccccc23)S1	OX1R antag-2 30
COC(=O)c1ccc(Oc2nc(Nc3ccc(C)c(C)c3)nc(N(C)C)n2)cc1	OX1R antag-2 39
CC(C)CCNC(=S)Nc1ccc([N+](=O)[O-])cc1	GPR7 antag 22
C=CCCN([C@H](CO)Cc1ccccc1)S(=O)(=O)c1ccccc1Br	OX1R antag-2 46 (no result: GPR7 antag)
COCCCNC(=S)NNC(=O)c1csc2ccccc12	none
O=C(NC1CCCCCC1)C(=S)NCc1ccccc1	none
C[C@H]1CN([C@@H](C)CO)C(=O)c2cccc(NC(=O)Nc3ccc(C(F)(F)F)cc3)c2O[C@@H]1CN(C)Cc1ccc(Cl)c(Cl)c1	TAAR1 antagonist 51 (no result: GPR7 antag)
Cc1ccc(S(=O)(=O)N2CCC[C@H]2C(=O)Nc2ccccc2Cl)cc1	OX1R antag-2 61.2 (no result: GPR7 antag)
O=C(NCC(c1ccco1)N1CCc2ccccc2C1)c1ccccc1Br (centres undefined)	none (no result: GPR7 antag)
CCOc1ccccc1C(=O)Nc1ccc(S(=O)(=O)Nc2cc(OC)nc(OC)n2)cc1	none
COc1cc(OC)cc(C(=O)Nc2ccc(C(=O)Nc3ccccc3OC)cc2)c1	TAAR1 antagonist 56 (no result: GPR7 antag)
COC(=O)C(Cc1ccc(OC(=O)c2ccc(C)cc2)cc1)N1Cc2ccccc2C1=O (centres undefined)	CHO parental Ca 43.6 (no result: TAAR1 agonist, TAAR1 antagonist)
O=C(COCCOCC(=O)N(c1ccccn1)C1CCCCC1)N(c1ccccn1)C1CCCCC1	none
CC(O)CNc1cc(N)c([N+](=O)[O-])cc1[N+](=O)[O-] (centres undefined)	OX1R antag-2 72.5
CCC(=O)Nc1ccc(S(=O)(=O)NCc2ccco2)cc1	none
Cc1ccccc1NS(=O)(=O)c1ccc2c(c1)CCC(=O)N2	none (no result: OX1R antag-1, GPR7 antag, OX1R antag-2, CHO parental Ca)
Cc1ccc(OCCOC(=O)C2CCN(S(=O)(=O)c3ccc(C)c(C)c3)CC2)cc1	CHO parental Ca 29 (no result: GPR7 antag)
COc1ccc(-c2cc(-c3ccco3)[nH]c(=O)c2C#N)cc1OC	OX1R antag-2 73
Cc1cc(S(=O)(=O)c2ccc(Cl)cc2)nc(S(=O)(=O)c2ccc(Cl)cc2)c1C#N	TAAR1 antagonist 68 (no result: OX1R antag-1, GPR7 antag, OX1R antag-2, CHO parental Ca)
CC(NC(=O)Nc1nnc(C(F)(F)F)s1)(C(F)(F)F)C(F)(F)F	OX1R antag-1 51, OX1R antag-2 59, CHO parental Ca 60
O=C1/C(=N\S(=O)(=O)c2cccs2)C([n+]2ccc(CCCc3ccccc3)cc2)=C([O-])c2ccccc21	none
Cc1cc(=O)[nH]c(SCC(=O)Nc2ccc(N3CCCCC3)cc2)n1	CHO parental Ca 43 (no result: GPR7 antag)
O=C(/C=C/c1cn(-c2ccccc2)nc1-c1ccc2c(c1)OCCO2)NCCO	none
CCNS(=O)(=O)c1cccc(C(=O)c2c(C)cc3ccccn23)c1	none
O=C(CCCSc1nc2ccccc2[nH]1)N1CCN(c2ccc([N+](=O)[O-])cc2)CC1	OX1R antag-1 59, GPR7 antag 18, CHO parental Ca 50
Cc1ccc([N+](=O)[O-])cc1NC(=O)C(Sc1ccccc1)c1ccccc1 (centres undefined)	TAAR1 antagonist 52
Cc1[nH]c2ccccc2c1/C=N/NC(=O)c1cc(-c2cccs2)[nH]n1	OX1R antag-2 57.2, TAAR1 antagonist 57.6
CCOC(=O)C1=C(C)NC(C)=C(C(=O)OCC)C1C(=O)OCC(=O)NCc1ccccc1OC	OX1R antag-2 44.9 (no result: GPR7 antag)
COc1cccc(N2CCN(C(=O)CN(C)S(=O)(=O)c3ccc4c(c3)c(=O)n(C)c(=O)n4C)CC2)c1	none
Cc1nn(-c2ccccc2)c(N)c1Sc1cccc([N+](=O)[O-])c1	none
Cc1[nH]c2ccccc2c1SCCNC(=O)c1ccc(Br)o1	OX1R antag-2 66
COc1ccccc1/C=C/C(=O)OCC(=O)NC1CC1	none (no result: OX1R antag-1, GPR7 antag, OX1R antag-2, CHO parental Ca)
O=C(Nc1nccs1)c1ccc2nccnc2c1	OX1R antag-2 46
Cc1cccc(NC(=O)C2CCCN2S(=O)(=O)c2ccc(Cl)cc2)n1 (centres undefined)	OX1R antag-2 76.3
O=S(=O)(Nc1cccnc1)c1ccc2c(c1)OCCO2	GPR7 antag 20
O=C(c1nnsc1S(=O)(=O)c1ccc(Cl)cc1)N1CCOCC1	none (no result: OX1R antag-1, OX1R antag-2, CHO parental Ca)
Cn1ncc(Br)c1C(=O)NC12CC3CC(CC(C3)C1)C2	none
CCOC1=CC2=C(C(=O)C(Cl)=CC2=O)[C@@H]2CN(S(=O)(=O)c3ccc(C)cc3)[C@@H](c3ccccc3)[C@H]12	none (no result: OX1R antag-1, GPR7 antag, OX1R antag-2, CHO parental Ca)
CNS(=O)(=O)c1ccc2c3c(cccc13)C(=O)N2	none (no result: OX1R antag-1, OX1R antag-2, CHO parental Ca)
Cc1ccccc1OCC(=O)Nc1ccc2c(c1)COC2=O	none
COc1ccc(S(=O)(=O)Nc2cccnc2)cc1	none
C#CCOC(=O)CCCC(=O)NCCCCCCCC	none
O=C(Nc1ccc(OC(F)(F)C(F)F)c(NC(=O)c2ccc(F)cc2)c1)c1ccc(F)cc1	OX1R antag-2 65
COc1ccccc1NC(=O)C1CCCN1S(=O)(=O)c1cccc2nsnc12 (centres undefined)	OX1R antag-2 76 (no result: TAAR1 agonist, TAAR1 antagonist)
Cc1ccc(CCNC(=O)C(C)n2nc(C)c3c(C)n(-c4ccccc4)nc3c2=O)cc1 (centres undefined)	none
O=C(/C=C/c1ccc(Cl)cc1Cl)NCCSCc1ccccc1	none
Cn1cc([N+](=O)[O-])c(C(=O)Nc2nc(-c3ccc(Cl)cc3)cs2)n1	OX1R antag-1 40, TAAR1 agonist 40, CHO parental Ca 56, TAAR1 antagonist 67
O=C(NNC(=O)c1cc2cc(Br)ccc2oc1=O)c1ccc(O)cc1	TAAR1 agonist 38.1
O=C(CN1C(=O)/C(=C/c2ccc(C(F)(F)F)cc2)Sc2ccccc21)NCCCN1CCOCC1	none
